# Source: ChEMBL document CHEMBL1140035, “4"-Benzoylureido-TSAO derivatives as potent and selective non-nucleoside HCMV inhibitors. Structure-activity relationship and mechanism of antiviral action” (J Med Chem, 2008)
# The source made the active and inactive calls. The rule behind the calls is not given here.
# Columns and labels:
# [1] = Cytotoxicity against HEL cells assessed as reduction in cell growth after 3 days; type: cell-based; conditions: human
# Outline: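 HEL cells were seeded at 5 × 10³ cells/well and allowed to proliferate for 24 h. Compound-containing medium was then added at several concentrations for 3 days at 37 °C. Cells were counted with a Coulter counter. CC50, the concentration reducing cell growth by 50% versus untreated controls, was read from plots of cell number (% of control) against concentration.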
# Human betaherpesvirus 5 [2] = experiment: Antiviral activity against HCMV AD169 in HEL cells assessed as reduction of virus-induced cytopathogenicity after 7 days; type: functional, organism-based; conditions: Human betaherpesvirus 5, AD169, HEL, 168 h
# Outline: (§1)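 Confluent HEL fibroblasts were infected with strain AD-169 or Davis at 100 PFU/well. After 2 h, residual virus was removed and medium with serial compound concentrations was added, in duplicate. Plates were held 7 days at 37 °C, fixed with ethanol, and scored microscopically for virus-induced cytopathicity. EC50 is the concentration reducing cytopathicity by 50%.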
# Human betaherpesvirus 5 [3] = experiment: Antiviral activity against HCMV Davis in HEL cells assessed as reduction of virus-induced cytopathogenicity after 7 days; type: functional, organism-based; conditions: Human betaherpesvirus 5, Davis, 168 h; outline: as §1
# [4] = Cytotoxicity against HEL cells assessed as alteration in cell morphology after 3 days; type: cell-based; conditions: human
# Outline: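 Minimum cytotoxic concentration: the lowest compound concentration causing a microscopically detectable alteration of HEL cell morphology.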
# Human betaherpesvirus 5 [5] = experiment: Antiviral activity against (S)-3-hydroxy-2-phosphonomethoxypropyl adenine-resistant HCMV with DNA polymerase mutant in HEL cells assessed as reduction of virus-induced cytopathogenicity; type: functional, organism-based; conditions: Human betaherpesvirus 5, HEL
# Outline: (§2)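 Resistant mutants raised in vitro by serial passage of HCMV AD-169 under rising drug concentrations. Confluent HEL fibroblasts infected at 100 PFU/well for 2 h, then the inoculum was removed. Cells were kept with serial compound concentrations in duplicate for 7 days at 37 °C. After ethanol fixation, cytopathicity was scored microscopically. EC50 is the concentration halving virus-induced cytopathicity.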
# Human betaherpesvirus 5 [6] = experiment: Antiviral activity against HCMV 530 with […] and DNA polymerase mutation in HEL cells assessed as reduction of virus-induced cytopathogenicity; type: functional, organism-based; conditions: Human betaherpesvirus 5, HEL
# Outline: (§3)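 Drug-resistant HCMV clinical isolates from immunocompromised patients, carrying UL97 and/or DNA polymerase mutations. Confluent HEL fibroblasts infected at 100 PFU/well for 2 h, then residual virus was removed. Medium with serial compound concentrations added in duplicate for 7 days at 37 °C. After ethanol fixation, cytopathicity was scored microscopically. EC50 is the concentration reducing cytopathicity by 50%.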
# Human betaherpesvirus 5 [7] = experiment: Antiviral activity against acyclovir-resistant HCMV with DNA polymerase mutant in HEL cells assessed as reduction of virus-induced cytopathogenicity; type: functional, organism-based; conditions: Human betaherpesvirus 5, HEL; outline: as §2
# Human betaherpesvirus 5 [8] = experiment: Antiviral activity against HCMV 6 with […] mutation in HEL cells assessed as reduction of virus-induced cytopathogenicity; type: functional, organism-based; conditions: Human betaherpesvirus 5, HEL; outline: as §3
# Human betaherpesvirus 5 [9] = experiment: Antiviral activity against (S)-3-hydroxy-2-phosphonomethoxypropyl cytosine-resistant HCMV with DNA polymerase mutant in HEL cells assessed as reduction of virus-induced cytopathogenicity; type: functional, organism-based; conditions: Human betaherpesvirus 5, HEL; outline: as §2
# Human betaherpesvirus 5 [10] = experiment: Antiviral activity against foscarnet-resistant HCMV with DNA polymerase mutant in HEL cells assessed as reduction of virus-induced cytopathogenicity; type: functional, organism-based; conditions: Human betaherpesvirus 5, HEL; outline: as §2
# Human betaherpesvirus 5 [11] = experiment: Antiviral activity against HCMV 521 with […] and DNA polymerase mutation in HEL cells assessed as reduction of virus-induced cytopathogenicity; type: functional, organism-based; conditions: Human betaherpesvirus 5, HEL; outline: as §3
# Human betaherpesvirus 5 [12] = experiment: Antiviral activity against ganciclovir-resistant HCMV with DNA polymerase mutant in HEL cells assessed as reduction of virus-induced cytopathogenicity; type: functional, organism-based; conditions: Human betaherpesvirus 5, HEL; outline: as §2
# Human betaherpesvirus 5 [13] = experiment: Antiviral activity against HCMV in HEL cells assessed as reduction of virus-induced cytopathogenicity administered at 56 hrs post infection; type: functional, organism-based
# Outline: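 Time-of-addition: confluent HEL cultures were infected with about 100 PFU/well of HCMV Davis. Compound dilutions were added at 0 h or at later time points post infection, with one plate set per time point. Seven days after infection, plates were ethanol-fixed and Giemsa-stained. Antiviral effect was scored microscopically and EC50 calculated.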
EC50 (Human betaherpesvirus 5 [2]) [µM],EC50 (Human betaherpesvirus 5 [3]) [µM],SMILES,CC50 at 72 h [1] [µM],MCC at 72 h [4] [µM],EC50 (Human betaherpesvirus 5 [5]) [µg/mL],EC50 (Human betaherpesvirus 5 [6]) [µg/mL],EC50 (Human betaherpesvirus 5 [7]) [µg/mL],EC50 (Human betaherpesvirus 5 [8]) [µg/mL],EC50 (Human betaherpesvirus 5 [9]) [µg/mL],EC50 (Human betaherpesvirus 5 [10]) [µg/mL],EC50 (Human betaherpesvirus 5 [11]) [µg/mL],EC50 (Human betaherpesvirus 5 [12]) [µg/mL],Activity (Human betaherpesvirus 5 [13])
12.1,3.9,Cc1cn([C@@H]2O[C@H](CO[Si](C)(C)C(C)(C)C)[C@@]3(OS(=O)(=O)C=C3NC(=O)NC(=O)c3ccccc3)[C@H]2O[Si](C)(C)C(C)(C)C(C)C)c(=O)n(C)c1=O,≥ 100,≥ 100,,,,,,,,,
,,Nc1nc(N)c2ncn(CCOCP(=O)(O)O)c2n1 [PMEDAP],,,2.8,12,38,26,5.2,44,6.7,1.6,
,,Nc1ncnc2c1ncn2CCOCP(=O)(O)O [ADEFOVIR],,,9.1,42,137,90,18,128,20,5.8,
,,Nc1ccn(C[C@@H](CO)OCP(=O)(O)O)c(=O)n1.O.O [CIDOFOVIR],,,3.1,0.62,0.069,0.49,2.2,0.1,0.79,0.59,
15,> 10,Cc1cn([C@@H]2O[C@H](CO[Si](C)(C)C(C)(C)C)[C@@]3(OS(=O)(=O)C=C3NC(=O)N(C(=O)Nc3ccccc3)c3ccccc3)[C@H]2O[Si](C)(C)C(C)(C)C)c(=O)n(C)c1=O,13,46,,,,,,,,,
,,Nc1ncnc2c1ncn2C[C@@H](CO)OCP(=O)(O)O,,,6.2,1.2,0.081,0.91,3.3,0.11,2.3,2,
> 100,> 100,CC(=O)O[C@H]1[C@H](n2cc(C)c(=O)n(C)c2=O)O[C@H](COC(=O)c2ccccc2)[C@@]12OS(=O)(=O)C=C2NC(=O)NC(=O)c1ccccc1,> 100,> 100,,,,,,,,,
1.8,2,CCNC(=O)NC1=CS(=O)(=O)O[C@@]12[C@@H](CO[Si](C)(C)C(C)(C)C)O[C@@H](n1cc(C)c(=O)n(C)c1=O)[C@@H]2O[Si](C)(C)C(C)(C)C,10,≥ 3.2,,,,,,,,,
2.3,2.8,CCOC(=O)NC(=O)NC1=CS(=O)(=O)O[C@@]12[C@@H](CO[Si](C)(C)C(C)(C)C)O[C@@H](n1cc(C)c(=O)n(C)c1=O)[C@@H]2O[Si](C)(C)C(C)(C)C,14,10,,,,,,,,,
> 100,> 100,Cc1cn([C@@H]2O[C@H](CO[Si](C)(C)C(C)(C)C)[C@@]3(OS(=O)(=O)C=C3NC(=O)NC(=O)c3ccccc3)[C@H]2O)c(=O)n(C)c1=O,22,> 100,,,,,,,,,
> 50,> 50,Cc1cn([C@@H]2O[C@H](COCc3ccccc3)[C@@]3(OS(=O)(=O)C=C3NC(=O)NC(=O)c3ccccc3)[C@H]2O[Si](C)(C)C(C)(C)C)c(=O)n(C)c1=O,> 50,> 50,,,,,,,,,
> 100,> 100,Cc1cn([C@@H]2O[C@H](CO)[C@@]3(OS(=O)(=O)C=C3NC(=O)NC(=O)c3ccccc3)[C@H]2O)c(=O)n(C)c1=O,> 50,100,,,,,,,,,
> 4,> 4,Cc1cn([C@@H]2O[C@H](CO)[C@@]3(OS(=O)(=O)C=C3NC(=O)NC(=O)c3ccccc3)[C@H]2O[Si](C)(C)C(C)(C)C)c(=O)n(C)c1=O,16,20,,,,,,,,,
,,Nc1nc2c(ncn2COCCO)c(=O)[nH]1 [ACYCLOVIR],,,7.9,22,130,91,12,173,7.7,4.8,
1.3,1.1,Cc1cn([C@@H]2O[C@H](CO[Si](C)(C)C(C)(C)C)[C@@]3(OS(=O)(=O)C=C3NC(=O)NCc3ccccc3)[C@H]2O[Si](C)(C)C(C)(C)C)c(=O)n(C)c1=O,4.1,4,,,,,,,,,
> 3.2,> 3.2,CCOC(=O)CNC(=O)NC1=CS(=O)(=O)O[C@@]12[C@@H](CO[Si](C)(C)C(C)(C)C)O[C@@H](n1cc(C)c(=O)n(C)c1=O)[C@@H]2O[Si](C)(C)C(C)(C)C,13,16,,,,,,,,,
> 100,> 100,CC(C)(C)[Si](C)(C)OCCC1(CO[Si](C)(C)C(C)(C)C)OS(=O)(=O)C=C1NC(=O)NC(=O)c1ccccc1 (stereo not given),> 100,> 100,,,,,,,,,
> 20,> 20,CC(=O)N[C@@H]1O[C@H](CO[Si](C)(C)C(C)(C)C)[C@@]2(OS(=O)(=O)C=C2NC(=O)NC(=O)c2ccccc2)[C@H]1O[Si](C)(C)C(C)(C)C,> 100,100,,,,,,,,,
> 100,> 100,Cc1cn([C@@H]2O[C@H](COC(=O)c3ccccc3)[C@@]3(OS(=O)(=O)C=C3NC(=O)NC(=O)c3ccccc3)[C@H]2O)c(=O)n(C)c1=O,> 100,> 100,,,,,,,,,
≥ 0.14,0.38,Cc1cn([C@@H]2O[C@H](CO[Si](C)(C)C(C)(C)C)[C@@]3(OS(=O)(=O)C=C3NC(=O)Nc3ccccc3)[C@H]2O[Si](C)(C)C(C)(C)C)c(=O)n(C)c1=O,1.3,1.4,,,,,,,,,
,,Nc1nc2c(ncn2COC(CO)CO)c(=O)[nH]1 [GANCICLOVIR],,,9.1,6.2,0.54,9.4,4.9,1.5,6,7.6,
2.2,2.2,Cc1cn([C@@H]2O[C@H](COC(=O)c3ccccc3)[C@@]3(OS(=O)(=O)C=C3NC(=O)NC(=O)c3ccccc3)[C@H]2O[Si](C)(C)C(C)(C)C)c(=O)n(C)c1=O,100,≥ 5,,,,,,,,,
6.3,4.2,Cc1cn([C@@H]2O[C@H](CO[Si](C(C)C)(C(C)C)C(C)C)[C@@]3(OS(=O)(=O)C=C3NC(=O)NC(=O)c3ccccc3)[C@H]2O[Si](C)(C)C(C)(C)C)c(=O)n(C)c1=O,> 100,≥ 100,,,,,,,,,
> 3.2,2,Cc1cn([C@@H]2O[C@H](CO[Si](C)(C)C(C)(C)C)[C@@]3(OS(=O)(=O)C=C3NC(N)=O)[C@H]2O[Si](C)(C)C(C)(C)C)c(=O)n(C)c1=O,11,16,,,,,,,,,
11,2.4,Cc1cn([C@@H]2O[C@H](CO[Si](C)(C)C(C)(C)C)[C@@]3(OS(=O)(=O)C=C3NC(=O)NC(=O)c3ccccc3)[C@H]2O[Si](C)(C)C(C)(C)C)c(=O)n(C)c1=O,> 200,≥ 80,,,,,,,,,inactive
